Reference: paper PMC6068850 (World Journal of Hepatology, 2018)
Values after ≈ are worked out from the molar mass of the structure shown.

What was measured:
Aqueous solubility = assay type: physicochemical; details: aqueous (water)
[1] = In vitro stability in HCl buffer; assay type: physicochemical; details: 0.05 mol/L HCl, 37 °C, till 3 h, HPLC
Method in brief: (§1)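 5 mL aliquots were replaced with fresh buffer at 0, 15, 30, 45, 60 min, then every 30 min to 3 h (HCl) or 6 h (phosphate). Analysed by reverse-phase C18 HPLC against 10-100 μg/mL calibration curves; triplicate.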

[2] = In vitro stability in phosphate buffer; assay type: physicochemical; details: 0.05 mol/L phosphate buffer, 37 °C, till 6 h, HPLC
Method in brief: as §1

[3] = In vitro release in rat stomach homogenates; assay type: in vitro ADME; details: till 3 h
Method in brief: (§2)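 Incubations in rat stomach homogenate ran up to 3 h; those in intestinal homogenate ran up to 6 h. Intact prodrug and released INH were quantified simultaneously by validated reverse-phase C18 HPLC using prodrug-specific mobile phases at 1 mL/min with UV detection. Percent hydrolysed and INH released came from calibration curves. Rate constants, half-lives and kinetic order were calculated; samples were run in triplicate.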

[4] = In vitro release kinetics in rat intestinal homogenates; assay type: in vitro ADME; details: for % Prodrug hydrolysed / K ± SD (hydrolysis rate constant): rat intestinal homogenates; for % Prodrug hydrolysed: over 6 h; for K ± SD (hydrolysis rate constant): first-order kinetics, average of three readings; for half-life: rat, intestinal homogenates
Method in brief: as §2

[5] = system: superoxide dismutase (SOD); test: Liver superoxide dismutase activity, hepatoprotective study; assay type: in vivo, Wistar rats; details: 21 d oral; for Level of SOD re-established: dose equimolar to INH 150 mg/kg/day
[6] = system: glutathione peroxidase (GSHPx); test: Liver glutathione peroxidase, hepatoprotective study; assay type: in vivo, Wistar rats; details: 21 d oral; for Level of GSHPx re-established: dose equimolar to INH 150 mg/kg/day
rat liver = test: Histopathological analysis of rat liver; assay type: in vivo, Wistar rats; details: H&E-stained liver sections, 21 d oral
Method in brief: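 Male Wistar rats (180-200 g), acclimatized 1 wk at 24 ± 1 °C, 45%-55% humidity, 12:12 h light/dark; 8 groups of 6. Oral dosing for 21 d as a suspension in 1% sodium CMC, with doses equimolar to the parent drug. On day 22, rats were fasted overnight, bled and sacrificed. Liver was washed in ice-cold saline, fixed in 10% formalin, sectioned, H&E-stained and photographed under light microscopy.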

Wistar rats = test: Evaluation of hepatoprotective potential; assay type: in vivo; details: male Wistar rats, 21 d oral
Method in brief: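 Male Wistar rats (180-200 g), acclimatized 1 wk, randomized into 8 groups of 6. Oral suspensions in 1% sodium CMC for 21 d: INH 150 mg/kg/day, prodrugs and physical mixtures equimolar to INH, saline control. On day 22, rats were fasted overnight, bled retrobulbarly and sacrificed. Endpoints: serum ALT/AST, TG, cholesterol; liver SOD, GSHPx, MDA; blinded H&E histology.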

[7] = In vivo release studies after oral administration of NI; set-up: species or system Wistar rats
Method in brief: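 Male Wistar rats were fasted 24 h and housed individually in metabolic cages. They received an oral suspension of test compound in 1.0 mL saline, 309 mg/kg (equimolar to INH). EDTA blood was collected at 0 min, every 15 min for 1 h, every 2 h to 10 h, and at 24 h. Samples were spun 5000 rpm at 0-5 °C, methanol-precipitated and analysed by HPLC. Urine and faeces were pooled over 24 h.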

malondialdehyde (MDA) = test: Assay of lipid peroxidation products in liver; assay type: in vivo, Wistar rats; details: 21 d oral, treated groups vs INH-treated group
Method in brief: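 Hepatic lipid peroxidation was measured as thiobarbituric-acid-reactive MDA (Ohkawa method). 1,1,3,3-tetraethoxypropane was the standard, and results were expressed as micromoles per gram of tissue. Livers came from male Wistar rats (6/group) given oral suspensions in 1% sodium CMC for 21 d, INH 150 mg/kg/day, test compounds equimolar. Mean ± SEM; one-way ANOVA/Dunnett versus the INH group.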

[8] = system: alanine aminotransferase (ALT); test: Estimation of serum alanine aminotransferase; assay type: in vivo, Wistar rats; details: 21 d oral, mean ± SEM
Method in brief: (§3)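 Serum aminotransferases were measured colorimetrically with commercial kits (Reitman–Frankel method). Male Wistar rats (6/group) were dosed orally for 21 d in 1% sodium CMC, INH 150 mg/kg/day, test compounds equimolar. Blood was drawn retrobulbarly after an overnight fast on day 22. Mean ± SEM; one-way ANOVA with Dunnett's test versus the INH group.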

[9] = system: aspartate aminotransferase (AST); test: Estimation of serum aspartate aminotransferase; assay type: in vivo, Wistar rats; details: 21 d oral, mean ± SEM
Method in brief: as §3

solubility (Aqueous solubility) [mg/mL] | Stability in HCl buffer, pH 1.2 [1] | Stability in phosphate buffer, pH 7.4 [2] | Release of INH in stomach homogenates [3] | % Prodrug hydrolysed [4] [%] | K ± SD (hydrolysis rate constant) [4] [min⁻¹] | half-life [4] [h] | Compound | Level of SOD re-established [5] [%] | Level of GSHPx re-established [6] [%] | Liver histopathology findings (rat liver) | Hepatoprotective potential assessment (overall) (Wistar rats) | Effect on MDA level (in words) (malondialdehyde (MDA)) | ALT level [8] [U/L] | AST level [9] [U/L] | other results
114 (≈ 425 mM) | Stable | Stable | Negligible | 86.55 | 0.0051 | 3.02 | CSCCC(N)C(=O)NNC(=O)c1ccncc1 (stereo not shown) [MI, Isonicotinic acid N’-(2-amino-4-methylsulfanyl-butyryl)-hydrazide] | 88.69 | 93.87 | minimal inflammation, with minimal portal triaditis and mild dilation of blood sinusoids | moderate effects | – | – | – | –
104 (≈ 368 mM) | Stable | Stable | Negligible | 94.93 | 0.0034 | 3.89 | CC(=O)NC(CS)C(=O)NNC(=O)c1ccncc1 (stereo not shown) [NI, N-{1-mercaptomethyl-2-oxo-2-[N’-(pyridine-4-carbonyl)-hydrazino]-ethyl}-acetamide] | 93.39 | 100 | reversal of such pathology, with no evidence of necrosis, inflammation or fibrosis | noteworthy effects | better compared to that achieved with MI | 48 ± 4.50 | 46 ± 7.30 | INH in urine and faeces samples ([7]; 24 h pooled samples): without any presence; Intact NI in urine and faeces samples ([7]; 24 h pooled samples): not observed; Time at which intact NI completely disappeared from blood ([7]; Wistar rats, blood): 7.5 to 9 h; Time from which concentration of intact NI in blood started declining ([7]; Wistar rats, blood): 5.5 to 6.5 h; Time of appearance of intact NI in blood ([7]; Wistar rats, blood): 2 to 2.5 h
94 (≈ 333 mM) | Stable | Stable | Negligible | 70.11 | 0.0033 | 3.62 | CC(S)C(=O)NCC(=O)NNC(=O)c1ccncc1 (stereo not shown) [MGI, 2-Mercapto-N-{2-oxo-2-[N’-(pyridine-4-carbonyl)-hydrazino]-ethyl}-propionamide] | 71.98 | 91.83 | minimal inflammation, with minimal portal triaditis and mild dilation of blood sinusoids | moderate effects | better compared to that achieved with MI | – | – | –
135 (≈ 984 mM) | – | – | – | – | – | – | NNC(=O)c1ccncc1 [INH, isoniazid, reference compound] | – | – | all these pathological changes were noticed | – | significantly higher | 144 ± 7.70 | 148 ± 7.60 | Effect on level of SOD (in words) [5]: significantly lower; Effect on level of GSHPx (in words) [6]: significantly lower
